Measured values reported in ChEMBL document CHEMBL1152910, “Synthesis and structure-activity relationships of phenothiazine carboxylic acids having pyrimidine-dione as novel histamine H(1) antagonists” (Bioorg Med Chem Lett, 2009).

How the values were obtained:
[1] = Oral bioavailability in rat; type: ADME, organism-based; conditions: in vivo
[2] = Protein binding in rat by equilibrium dialysis; type: ADME, organism-based; conditions: read-out: PB (converted)
Summary of the method: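 Protein binding (%) determined by equilibrium dialysis.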

Histamine H1 receptor [3] = molecular target: T1, Histamine H1 receptor (Homo sapiens, UniProt P35367); test: Displacement of [3H]pyrilamine from human recombinant histamine H1 receptor expressed in CHOK1 cells by scintillation counting; type: cell-based, CHO-K1
T1 sequence (P35367 whole entry): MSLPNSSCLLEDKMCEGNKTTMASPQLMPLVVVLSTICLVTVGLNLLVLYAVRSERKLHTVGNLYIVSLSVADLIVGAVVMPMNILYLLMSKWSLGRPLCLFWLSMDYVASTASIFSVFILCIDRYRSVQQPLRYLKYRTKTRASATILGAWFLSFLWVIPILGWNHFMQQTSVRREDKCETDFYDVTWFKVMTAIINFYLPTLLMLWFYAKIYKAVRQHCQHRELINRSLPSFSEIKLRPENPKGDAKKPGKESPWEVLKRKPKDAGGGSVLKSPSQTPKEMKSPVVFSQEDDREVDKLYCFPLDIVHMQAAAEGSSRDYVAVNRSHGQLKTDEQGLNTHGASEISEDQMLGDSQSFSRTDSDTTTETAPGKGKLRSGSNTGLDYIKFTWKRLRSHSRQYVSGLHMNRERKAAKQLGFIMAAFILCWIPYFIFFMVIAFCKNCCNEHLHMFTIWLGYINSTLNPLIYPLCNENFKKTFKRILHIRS

[4] = Apparent permeability from apical to basolateral side of human Caco-2 cells after 120 mins
Mus musculus [5] = species: Mus musculus; test: animal or person; type: functional; conditions: ddY, route oral
Mus musculus [6] = test: Antiinflammatory activity in BALB/c mouse model assessed as inhibition of ovalbumin-induced ear swelling at 10 mg/kg, po administered 60 mins before ovalbumin challenge measured 24 hrs after elicitation by late type reaction assay; type: functional
Summary of the method: (§1)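 Female BALB/c mice, 8 weeks old, sensitized by i.p. OVA with alum; two weeks later compound suspended in 0.5% MC given orally 60 min before OVA injection into the ear.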

Mus musculus [7] = test: Antiinflammatory activity in BALB/c mouse model assessed as inhibition of ovalbumin-induced ear swelling at 10 mg/kg, po administered 60 mins before ovalbumin challenge measured 1 hr after elicitation by immediate type reaction assay; type: functional; summary of the method: as §1
Mus musculus [8] = test: In vivo antihistaminic activity at histamine H1 receptor in ddY mouse assessed as inhibition of histamine-induced skin vascular permeability at 10 mg/kg, po administered 1 hr before histamine challenge measured after 30 mins by Evan's blue staining; type: functional
Mus musculus [9] = test: Antiinflammatory activity in po dosed BALB/c mouse model assessed as inhibition of ovalbumin-induced ear swelling administered 60 mins before ovalbumin challenge measured 24 hrs after elicitation by late type reaction assay; type: functional, organism-based; summary of the method: as §1
Mus musculus [10] = test: Antiinflammatory activity in po dosed BALB/c mouse model assessed as inhibition of ovalbumin-induced ear swelling administered 60 mins before ovalbumin challenge measured 1 hr after elicitation by immediate type reaction assay; type: functional, organism-based; summary of the method: as §1
Histamine H1 receptor [11] = molecular target: T1, Histamine H1 receptor; test: Inhibition of histamine H1 receptor
Mus musculus [12] = test: Antiinflammatory activity in BALB/c mouse model assessed as inhibition of ovalbumin-induced ear swelling at 30 mg/kg, po administered 60 mins before ovalbumin challenge measured 24 hrs after elicitation by late type reaction assay; type: functional; summary of the method: as §1
Mus musculus [13] = test: Antiinflammatory activity in BALB/c mouse model assessed as inhibition of ovalbumin-induced ear swelling at 30 mg/kg, po administered 60 mins before ovalbumin challenge measured 1 hr after elicitation by immediate type reaction assay; type: functional; summary of the method: as §1

Structure (SMILES) | bioavailability [1] [%] | fraction unbound [2] | IC50 (Histamine H1 receptor [3]) [nM] | Papp A→B at 2 h [4] [×10⁻⁶ cm/s] | inhibition in vivo at 3 mg/kg (Mus musculus [5]) [%] | inhibition in vivo at 10 mg/kg (Mus musculus [6]) [%] | inhibition in vivo at 10 mg/kg (Mus musculus [7]) [%] | also measured
Cn1c(N2CCN(CCCN3c4ccccc4Sc4ccc(CCC(=O)O)cc43)CC2)cc(=O)n(C)c1=O | 51 | 0.001 | 105 | 5.1 | 51 | – | – | –
CC(C)(C(=O)O)c1ccc(C(O)CCCN2CCC(C(O)(c3ccccc3)c3ccccc3)CC2)cc1 (centres undefined) [FEXOFENADINE] | – | – | – | – | – | 6 | 61 | –
Cn1c(N2CCN(CCCCN3c4ccccc4Sc4ccc(C(=O)O)cc43)CC2)cc(=O)n(C)c1=O | 16 | 0.001 | 35 | 20.3 | – | – | – | inhibition in vivo at 10 mg/kg (Mus musculus [8]): 43%
Cn1c(N2CCCN(CCCN3c4ccccc4Sc4c(C(=O)O)cccc43)CC2)cc(=O)n(C)c1=O | – | – | > 500 | 0.5 | – | – | – | –
Cn1c(N2CCN(CCN3c4ccccc4Sc4ccc(C(=O)O)cc43)CC2)cc(=O)n(C)c1=O | – | – | 124 | 4.9 | – | – | – | –
Cn1c(N2CCN(CCCN3c4ccccc4Sc4ccc(CC(=O)O)cc43)CC2)cc(=O)n(C)c1=O | 27 | 0.022 | 40 | 12.3 | 61 | 64 | 73 | inhibition (Mus musculus [9]): Dose-dependent effect; inhibition (Mus musculus [10]): Dose-dependent effect
Cn1c(N2CCCN(CCCN3c4ccccc4Sc4ccc(/C=C\C(=O)O)cc43)CC2)cc(=O)n(C)c1=O | – | – | 323 | 7.1 | – | – | – | –
Cn1c(N2CCCN(CCCN3c4ccccc4Sc4ccc(C(C)(C)C(=O)O)cc43)CC2)cc(=O)n(C)c1=O | – | 0.045 | 123 | 9.9 | – | – | – | –
CN(CCCN1CCC(CN2c3ccccc3Sc3ccc(C(=O)O)cc32)CC1)c1cc(=O)n(C)c(=O)n1C | – | – | 53 | 0.6 | – | – | – | –
CC(C(=O)O)c1ccc2c(c1)N(CCCN1CCCN(c3cc(=O)n(C)c(=O)n3C)CC1)c1ccccc1S2 (centres undefined) | 10 | 0.022 | 72 | 6.9 | 79 | – | – | –
Cn1c(N2CCCN(CCCN3c4ccccc4Sc4ccc(OCC(=O)O)cc43)CC2)cc(=O)n(C)c1=O | – | 0.047 | 88 | 0.5 | – | – | – | –
Cn1c(N2CCCN(CCCN3c4ccccc4Sc4ccc(C(=O)O)cc43)CC2)cc(=O)n(C)c1=O | 7 | 0.012 | 23 | 4.7 | 14 | 53 | 50 | –
Cn1c(N2CCCN(CCCN3c4ccccc4Sc4ccc(CC(=O)O)cc43)CC2)cc(=O)n(C)c1=O | 19 | 0.051 | 23 | 5.5 | 53 | 12 | 16 | –
C[C@]12C=CC(=O)C=C1CC[C@@H]1[C@@H]2[C@@H](O)C[C@@]2(C)[C@H]1CC[C@]2(O)C(=O)CO [PREDNISOLONE] | – | – | – | – | – | 81 | 22 | –
Cn1c(NCCCN2CCC(Oc3ccc(Cl)c(Cl)c3)CC2)cc(=O)n(C)c1=O | 25 | 0.166 | 28 | 4.2 | – | – | – | IC50 (Histamine H1 receptor [11]): 58 nM; inhibition in vivo at 30 mg/kg (Mus musculus [12]): 61%; inhibition in vivo at 30 mg/kg (Mus musculus [13]): 72%; inhibition in vivo at 10 mg/kg (Mus musculus [8]): 69%
Cn1c(NCCCN2CCC(Oc3ccc(Cl)cc3C(=O)O)CC2)cc(=O)n(C)c1=O | – | – | – | – | – | – | – | IC50 (Histamine H1 receptor [11]): > 1000 nM
CN1CCC(=C2c3ccccc3CC(=O)c3sccc32)CC1.O=C(O)/C=C/C(=O)O [KETOTIFEN FUMARATE] | – | – | – | 11.1 | 98 | 3 | 119 | inhibition in vivo at 30 mg/kg (Mus musculus [12]): -4%; inhibition in vivo at 30 mg/kg (Mus musculus [13]): 106%
Cn1c(NCCCN2CCC(CN3c4ccccc4Sc4ccc(C(=O)O)cc43)CC2)cc(=O)n(C)c1=O | – | – | 46 | 0.4 | – | – | – | –
Cn1c(N2CCCN(CCCN3c4ccccc4Sc4cccc(C(=O)O)c43)CC2)cc(=O)n(C)c1=O | – | – | > 500 | 0.5 | – | – | – | –
Cn1c(N2CCN(CCCN3c4ccccc4Sc4ccc(C(=O)O)cc43)CC2)cc(=O)n(C)c1=O | 17 | 0.006 | 37 | 9.9 | – | 65 | 47 | inhibition in vivo at 10 mg/kg (Mus musculus [8]): 39%
Cn1c(C2=CCN(CCCN3c4ccccc4Sc4ccc(CC(=O)O)cc43)CC2)cc(=O)n(C)c1=O | 30 | – | 41 | 4.7 | 82 | 12 | 86 | –
Cn1c(N2CCCN(CCCN3c4ccccc4Sc4ccc(CCC(=O)O)cc43)CC2)cc(=O)n(C)c1=O | 7 | 0.012 | 69 | 7.7 | 51 | 49 | 79 | –
CCC(C(=O)O)c1ccc2c(c1)N(CCCN1CCCN(c3cc(=O)n(C)c(=O)n3C)CC1)c1ccccc1S2 (centres undefined) | 14 | – | 41 | 22.3 | 51 | – | – | –
